Published values pooled from the literature.
Protocols differ between the studies behind these lines. Values after ≈ are worked out from the molar mass of the structure shown.
Organism: Acinetobacter baumannii
Read-out: microbial growth

Compound | technique | strain | setting | MIC
Cc1cc(/C=C2\Sc3ccccc3N2CCCN2CCC(C)CC2)c2ccccc2[n+]1C.[I-] | broth dilution | ATCC19606 | drug-resistant strain | 16 µg/mL
CC(=O)C1=C(O)C(CC(C)C)NC1=O (centres unmarked) |  | ATCC19606 |  | > 200 µg/mL
COC(=O)c1cc(-c2cccc(NC(=O)Nc3ccccc3OC)c2)on1 | broth dilution | BAA1605 |  | > 64 µg/mL
Fc1c(F)c(F)c(-c2c(F)c(F)c(F)c(F)c2F)c(F)c1F |  | ATCC19606 |  | > 250 µg/mL
CN[C@H](CC(C)C)C(=O)N[C@H]1C(=O)N[C@@H](CC(N)=O)C(=O)N[C@H]2C(=O)N[C@H]3C(=O)N[C@H](C(=O)N[C@H](C(=O)O)c4cc(O)cc(O)c4-c4cc3ccc4O)[C@H](O)c3ccc(c(Cl)c3)Oc3cc2cc(c3O[C@@H]2O[C@H](CO)[C@@H](O)[C@H](O)[C@H]2O[C@H]2C[C@](C)(N)[C@H](O)[C@H](C)O2)Oc2ccc(cc2Cl)[C@H]1O | broth dilution | ATCC19606 | drug-resistant strain | 64 µg/mL (≈ 44.2 µM)
COc1ccc2cc1Oc1cc(ccc1OC)CCC(N[C@@H]1CCCc3ccccc31)CCCC2 (some centres unmarked) | broth dilution | ATCC19606 |  | > 100 µg/mL
C[n+]1c(/C=C/c2c[nH]c3ccccc23)cc(/C=C2\Sc3ccccc3N2CCCN2CCCC2)c2ccccc21.[I-] | broth dilution | ATCC19606 | drug-resistant strain | 32 µg/mL
CCOC(=O)c1cc(-c2cccc(NC(=O)Nc3ccc(Cl)c(Cl)c3)c2)on1 | broth dilution | BAA1605 |  | > 64 µg/mL
Cc1c(NN=C(C#N)C2=NC(=O)CS2)c(=O)n(-c2ccccc2)n1C | broth dilution |  |  | 0.43 µg/mL (≈ 1.21 µM)
CN[C@@H]1[C@H](O)[C@H](NC)[C@H]2O[C@@]3(O)C(=O)C[C@@H](C)O[C@H]3O[C@@H]2[C@H]1O | broth dilution | ATCC19606 |  | > 200 µg/mL
COC(=O)c1cc(-c2cccc(NC(=S)Nc3cccc(Cl)c3)c2)on1 | broth dilution | BAA1605 |  | > 64 µg/mL
Fc1c(F)c(F)c(F)c(F)c1F |  | ATCC19606 |  | > 250 µg/mL
C[n+]1ccc(/C=C2\Sc3ccccc3N2CCCN2CCCCC2)c2ccccc21.[I-] | broth dilution | ATCC19606 | drug-resistant strain | 64 µg/mL
COC(=O)c1cc(-c2cccc(NC(=O)Nc3cccc(Br)c3)c2)on1 | broth dilution | BAA1605 |  | > 64 µg/mL
